Measured values from ChEMBL document CHEMBL2407007, “Exploring the space of histidine containing dipeptides in search of novel efficient RCS sequestering agents” (Eur J Med Chem, 2013).
Residues, ends and D or L forms follow the SMILES beside them.

What was measured:
[1] = Selectivity ratio of antioxidant activity assessed as HNE quenching to antioxidant activity assessed as PYR quenching
Procedure, shortened: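 Ratio of % HNE quenched to % pyridoxal quenched. Both measured after 180 min incubation, with % consumption taken against blanks without compound.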

[2] = Antioxidant activity assessed as HNE quenching at 1 mM after 180 mins by HPLC analysis; assay type: functional
Procedure, shortened: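 HNE consumption measured with dipeptide at 1 mM in 10 mmol PBS pH 7.4, 180 min at 37 °C. Remaining HNE measured by reversed-phase HPLC with PDA detection at 224 nm. Column at 37 °C. Isocratic H2O/CH3CN/HCOOH 40/60/0.1. Result given as % aldehyde consumed relative to a blank without compound.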

[3] = Antioxidant activity assessed as PYR quenching after 180 mins by HPLC analysis; assay type: functional; parameters: concentration or dose not given beside the values
Procedure, shortened: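 Pyridoxal used as the target aldehyde under the same incubation (180 min). Consumption determined by HPLC with fluorimetric detection. Expressed as % aldehyde consumed versus a blank incubated without compound.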

[4] = Stability in human serum assessed as compound remaining at 50 uM after 30 mins by LC-MS analysis; assay type: ADME, cell-free; details: read-out: Stability

SMILES	Selectivity ratio [1]	Activity [2]	Activity [3]	remaining at 0.5 h, 50 µM [4]
NC(=O)[C@@H](Cc1cnc[nH]1)NC(=O)[C@@H](N)Cc1cnc[nH]1	1.26	9.16%	7.28%	
NCC(=O)N[C@@H](Cc1cnc[nH]1)C(=O)O (H-Gly-His-OH)	2.42	9.11%	3.77%	
NC(=O)[C@H](Cc1cnc[nH]1)NC(=O)[C@@H](N)Cc1c[nH]c2ccccc12	6.01	8.62%	1.86%	
N=C(N)NCCC[C@H](N)C(=O)N[C@@H](Cc1cnc[nH]1)C(N)=O	30	7.79%	0.26%	
COC(=O)[C@H](Cc1cnc[nH]1)NC(=O)[C@@H](N)C(C)C	5.71	4.97%	0.87%	
COC(=O)[C@@H](Cc1cnc[nH]1)NC(=O)[C@@H](N)Cc1ccc(O)cc1	21.3	27.4%	1.29%	40.5%
NC(=O)[C@H](Cc1cnc[nH]1)NC(=O)[C@@H](N)CS	3.61	100%	27.7%	
CC[C@H](C)[C@H](N)C(=O)N[C@@H](Cc1cnc[nH]1)C(N)=O	3.51	7.09%	2.02%	
COC(=O)[C@H](Cc1cnc[nH]1)NC(=O)[C@@H](N)CO	51.8	5.18%	0.1%	
NC(=O)[C@@H](Cc1cnc[nH]1)NC(=O)[C@@H](N)CC(=O)O	4.02	5.98%	1.16%	
COC(=O)[C@H](Cc1cnc[nH]1)NC(=O)[C@@H](N)CCC(=O)O	16.1	12.2%	0.76%	
NC(=O)[C@H](Cc1cnc[nH]1)NC(=O)[C@@H](N)CC(=O)O	5.16	5.99%	1.49%	
C[C@@H](O)[C@H](N)C(=O)N[C@H](Cc1cnc[nH]1)C(N)=O	1.83	12.1%	6.62%	
NC(=O)[C@H](Cc1cnc[nH]1)NC(=O)[C@@H](N)Cc1cnc[nH]1	1.35	9.81%	7.86%	
CC[C@H](C)[C@H](N)C(=O)N[C@H](Cc1cnc[nH]1)C(N)=O	8.69	5.13%	0.59%	
NCCC(=O)N[C@@H](Cc1c[nH]cn1)C(=O)O	8.65	48.2%	5.57%	
COC(=O)[C@@H](Cc1cnc[nH]1)NC(=O)[C@@H](N)CC(N)=O	8.33	9.5%	1.14%	
C[C@@H](O)[C@H](N)C(=O)N[C@@H](Cc1cnc[nH]1)C(N)=O	2.75	3.9%	1.42%	
NC(=O)CC[C@H](N)C(=O)N[C@@H](Cc1cnc[nH]1)C(N)=O	3.54	9.37%	2.65%	
NCCCC[C@H](N)C(=O)N[C@H](Cc1cnc[nH]1)C(N)=O	5.55	4.16%	0.75%	68%
COC(=O)[C@@H](Cc1cnc[nH]1)NC(=O)[C@@H](N)CS	2.45	100%	40.8%	

SMILES	Selectivity ratio [1]	Activity [2]	Activity [3]	remaining at 0.5 h, 50 µM [4]
COC(=O)[C@@H](Cc1cnc[nH]1)NC(=O)[C@@H](N)CCCCN	29.1	10.2%	0.35%	90.5%
COC(=O)[C@@H](Cc1cnc[nH]1)NC(=O)[C@@H](N)C(C)C	4.67	16.9%	3.62%	
COC(=O)[C@H](Cc1cnc[nH]1)NC(=O)[C@@H](N)Cc1ccc(O)cc1	3.12	12.5%	4.02%	
COC(=O)[C@H](Cc1cnc[nH]1)NC(=O)[C@@H](N)CCSC	0.07	0.17%	2.61%	
COC(=O)[C@@H](Cc1cnc[nH]1)NC(=O)[C@@H](N)Cc1c[nH]c2ccccc12	3.24	18.8%	5.81%	
NC(=O)[C@@H](Cc1cnc[nH]1)NC(=O)[C@@H](N)CS	2.69	100%	37.2%	
NC(=O)[C@@H](Cc1cnc[nH]1)NC(=O)[C@@H](N)Cc1c[nH]c2ccccc12	86.2	11.2%	0.13%	
COC(=O)[C@@H](Cc1cnc[nH]1)NC(=O)[C@@H](N)Cc1cnc[nH]1	1.15	8.86%	7.7%	
COC(=O)[C@H](Cc1cnc[nH]1)NC(=O)[C@@H](N)CCCCN	16.7	31.3%	1.87%	87.5%
COC(=O)[C@H](Cc1cnc[nH]1)NC(=O)[C@@H](N)CS	3.96	100%	25.3%	
NC(=O)[C@@H](Cc1cnc[nH]1)NC(=O)[C@@H](N)Cc1ccccc1	9.57	6.7%	0.7%	
NC(=O)[C@H](Cc1cnc[nH]1)NC(=O)[C@@H](N)Cc1ccccc1	8.02	9.79%	1.22%	
COC(=O)[C@@H](Cc1cnc[nH]1)NC(=O)[C@@H](N)CCSC	0.58	1.81%	3.11%	
NCCCC[C@H](N)C(=O)N[C@@H](Cc1cnc[nH]1)C(N)=O	38.3	15.7%	0.41%	67.7%
COC(=O)[C@H](Cc1c[nH]cn1)NC(=O)[C@@H](N)Cc1c[nH]c2ccccc12	2.79	11.7%	4.2%	
N=C(N)NCCC[C@H](N)C(=O)N[C@H](Cc1cnc[nH]1)C(N)=O	27.9	12%	0.43%	
COC(=O)[C@@H](Cc1cnc[nH]1)NC(=O)[C@@H](N)CO	2.84	5.91%	2.08%	
COC(=O)[C@H](Cc1cnc[nH]1)NC(=O)[C@@H](N)CC(N)=O	9.59	9.59%	1%	
COC(=O)[C@@H](Cc1cnc[nH]1)NC(=O)[C@@H](N)CCC(=O)O	18	13.1%	0.73%	
NC(=O)CC[C@H](N)C(=O)N[C@H](Cc1cnc[nH]1)C(N)=O	9.4	14.8%	1.57%	81.3%
COC(=O)[C@H](Cc1cnc[nH]1)NC(=O)[C@@H](N)Cc1cnc[nH]1	3.3	6%	1.82%	
